Here are results for 13 molecules from ChEMBL document CHEMBL3616462, “Synthesis and antiviral activity of maleopimaric and quinopimaric acids' derivatives” (Bioorg Med Chem, 2015).

pEC50: −log10 of the molar value. Bounds are passed on as bounds.

A short description of data set [1]: Antiviral activity against Influenza A virus (A/California/07/2009(H1N1)) infected in MDCK cells. The format is functional, cell-based.
Data set [2] is described as follows: Cytotoxicity against Influenza A virus (A/California/07/2009(H1N1)) infected MDCK cells. The settings on record: dog. The format is cell-based, Canis lupus familiaris.
Data set [3] in a line: Selectivity index, ratio of CC50 for Influenza A virus (A/California/07/2009(H1N1)) infected MDCK cells to EC50 for antiviral activity against Influenza A virus H1N1 (A/California/07/2009(H1N1)) infected in MDCK cells. To be noted: dog; read-out: Ratio CC50/EC50. The format is toxicity, cell-based.
Data set [4] is described as follows: Antiviral activity against Influenza A virus (A/Brisbane/10/2007(H3N2)) infected in MDCK cells. The format is functional, cell-based.
A short description of data set [5]: Cytotoxicity against Influenza A virus (A/Brisbane/10/2007(H3N2)) infected MDCK cells. The format is cell-based, Canis lupus familiaris. To be noted: dog.
Data set [6] is described as follows: Selectivity index, ratio of CC50 for Influenza A virus (A/Brisbane/10/2007(H3N2)) infected MDCK cells to EC50 for antiviral activity against Influenza A virus (A/Brisbane/10/2007(H3N2)). The format is toxicity, cell-based. The settings on record: dog; read-out: Ratio CC50/EC50.
A short description of data set [7]: Antiviral activity against Influenza A virus (A/Viet Nam/1203/2004(H5N1)) infected in MDCK cells. The format is functional, cell-based.
Data set [8] is described as follows: Cytotoxicity against Influenza A virus (A/Viet Nam/1203/2004(H5N1)) infected MDCK cells. The format is cell-based, Canis lupus familiaris. The settings on record: dog.
The nature of data set [9]: Selectivity index, ratio of CC50 for Influenza A virus (A/Viet Nam/1203/2004(H5N1)) infected MDCK cells to EC50 for antiviral activity against Influenza A virus (A/Viet Nam/1203/2004(H5N1)) infected in MDCK cells. To be noted: dog; read-out: Ratio CC50/EC50. The format is toxicity, cell-based.
A further data set has as its system Influenza B virus. The data set is described as follows: Antiviral activity against Influenza B virus (B/Florida/4/2006) in MDCK cells. The format is functional, cell-based. To be noted: B/Florida/4/2006, MDCK.
Data set [10] can be described thus: Cytotoxicity against Influenza B virus (B/Florida/4/2006) infected MDCK cells. The format is cell-based, Canis lupus familiaris. To be noted: dog.
The nature of data set [11]: Selectivity index, ratio of CC50 for Influenza B virus (B/Florida/4/2006) infected MDCK cells to EC50 for antiviral activity against Influenza B virus (B/Florida/4/2006) in MDCK cells. The format is toxicity, cell-based. The settings on record: dog; read-out: Ratio CC50/EC50.
In another data set the test system is Hepatitis B virus. Description: Antiviral activity against HBV infected in human HepG2(2.2.15) cells. The format is functional, organism-based. The method in brief: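 Primary anti-HBV screen in confluent 2.2.15 cells, run alongside a toxicity assay in the same cells. Compounds were supplied as DMSO solutions.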
The nature of data set [12]: Cytotoxicity against HBV infected human HepG2(2.2.15) cells. The format is cell-based. The settings on record: HBV infected HepG2(2.2.15) cells. The essentials:
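Toxicity was measured on confluent 2.2.15 cells alongside the primary anti-HBV assay. CC50 is given in µM.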

The subject of another data set is Hepatitis C virus. Description: Antiviral activity against HCV infected in human Huh7ET cells assessed as reduction in HCV RNA-derived luciferase activity at 20 uM by luciferase reporter gene assay. The format is functional, Hepacivirus hominis. The settings on record: Huh-7. The method in brief: (§1)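 HCV RNA replicon assay in Huh7 ET cells. Compounds were added in triplicate at a single concentration of 20 µM. Antiviral activity was read as HCV RNA-derived luciferase signal, expressed as % of control. Toxicity was read as β-actin RNA, % of control. SI = toxicity/antiviral activity. Interferon-α (2 IU/mL) was the positive control.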

Data set [13] can be described thus: Toxicity against human Huh7ET cells assessed as reduction in beta-actin RNA levels at 20 uM. The format is cell-based, Huh-7. To be noted: values are per cent of control. The essentials:
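HCV RNA replicon assay in Huh7 ET cells. Compounds were added in triplicate at a single concentration of 20 µM. Cytotoxicity was read as β-actin RNA as % of control, alongside HCV RNA-derived luciferase activity. Interferon-α (2 IU/mL) was the positive control.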

The nature of data set [14]: Selectivity index, ratio of toxicity against human Huh7ET cells assessed as reduction in beta-actin RNA levels at 20 uM to antiviral activity against HCV infected in human Huh7ET cells assessed as reduction in HCV RNA-derived luciferase activity at 20 uM by luciferase reporter gene assay. The format is cell-based, Huh-7. To be noted: read-out: Selectivity Index. The essentials: as §1
For orientation: In a reporter assay the amount or activity of a reporter protein is the signal.

Regarding `CC(C)C1=C[C@]23CC[C@@H]4[C@](C)(CCC[C@@]4(C)C(=O)O)[C@H]2C[C@H]1[C@H]1C(=O)OC(=O)[C@H]13`, the pEC50 was 4.51 in data set [1], 4.43 in data set [4], 4.49 in [7] and 4.57 in the data set on Influenza B virus. In addition, the 50% cytotoxic concentration (CC50) was 48 µM in data set [2], 44 µM in data set [5], 35 µM in [8] and 36 µM in [10]. Further, the selectivity ratio in [3] came out at 1.5; in data set [6], 1.2; in [9], 1.1; in [11], 1.3.
`CC(C)C1=C[C@@]23CC[C@@H]4[C@](C)(CCC[C@@]4(C)C(=O)O)[C@H]2C[C@@H]1[C@H]1C(=O)CCC(=O)[C@H]13`: the results for the pEC50 (with Hepatitis B virus; in [4]; in the data set on Influenza B virus) were less than 5.00, 4.49 and 5.07, respectively. The EC90 in the data set with Hepatitis B virus was greater than 10 µM. Also, the CC50 in data set [12] amounted to 62 µM; in data set [5] it was 36 µM; in [10], 34 µM. Also, the inhibition at 20 µM in the data set with Hepatitis C virus came to 0%. In addition, the response, % of control at 20 µM in data set [13] (Huh7ET cells) amounted to 88%. Moreover, the selectivity ratio at 20 µM in [14] is less than 1. Also, the selectivity ratio in [6] was 1.1; in data set [11], 4.
As for `COC(=O)[C@]1(C)CCC[C@]2(C)[C@H]3C[C@H]4C(C(C)C)=C[C@]3(CC[C@H]21)[C@@H]1C(=O)[C@H]2O[C@H]2C(=O)[C@@H]14`, the pEC50 in [1] is 4.54; in [4], less than 4.64; in data set [7], 5.49; in the data set on Influenza B virus, 5.49. Further, the CC50 worked out at 34 µM in data set [2], 23 µM in data set [5], 3.3 µM in data set [8] and 3.3 µM in data set [10]. The selectivity ratio came out at 1.2 in data set [3], 1 in data set [9] and 1 in data set [11].
On to `COC(=O)[C@]12CCC(=O)[C@H]1[C@@]13C=C(C(C)C)[C@@H]2C[C@@H]1[C@@]1(C)CCC[C@@](C)(C(=O)OC)[C@@H]1CC3`, for which the negative logarithm of the EC50 (pEC50) in data set [1] was 4.51; in data set [4] it was 4.49; in data set [7], 4.49; in the data set with Influenza B virus it was less than 4.51. The CC50 in [2] was 34 µM; in [5], 33 µM; in data set [8], 32 µM; in data set [10] it was 31 µM. For the same molecule, the selectivity ratio in [3] worked out at 1.1; in [6], 1; in data set [9] it was 1.
As to `COC(=O)[C@]12CC[C@H](O)[C@H]1[C@@]13C=C(C(C)C)[C@@H]2C[C@@H]1[C@@]1(C)CCC[C@@](C)(C(=O)OC)[C@@H]1CC3`, the pEC50 in [1] was 4.49; in data set [4], less than 4.62; in data set [7] it was 5.49; with Influenza B virus it was less than 5.51. Besides, the CC50 turned out to be 35 µM in [2], 24 µM in data set [5], 3.2 µM in data set [8] and 3.1 µM in data set [10]. Further, the selectivity ratio in data set [3] was 1.1; in data set [9], 1.
On to `COC(=O)[C@]1(C)CCC[C@]2(C)[C@H]3C[C@H]4C(C(C)C)=C[C@]3(CC[C@H]21)[C@@H]1C(=O)OC(=O)[C@@H]14`, for which the pEC50 is 4.51 in data set [1], 4.49 in data set [4], 4.68 in data set [7] and less than 5.06 in the data set on Influenza B virus. The CC50 came out at 35 µM in [2], 33 µM in data set [5], 32 µM in data set [8] and 8.7 µM in [10]. The selectivity ratio is 1.1 in data set [3], 1 in data set [6] and 1.5 in [9].
As to `COC(=O)[C@H](C)NC(=O)[C@]1(C)CCC[C@]2(C)[C@H]3C[C@H]4C(C(C)C)=C[C@]3(CC[C@H]21)[C@@H]1C(=O)OC(=O)[C@@H]14`, the negative-log EC50 (pEC50) (in data set [1]; in data set [4]; in data set [7]; in the data set with Influenza B virus) was 4.49 throughout. Moreover, the CC50 amounted to 34 µM in data set [2], 33 µM in data set [5], 33 µM in data set [8] and 33 µM in data set [10]. Besides, the selectivity ratio was 1.1 in data set [3], 1 in [6], 1 in [9] and 1 in [11].
With `COC(=O)[C@H](CCSC)NC(=O)[C@]1(C)CCC[C@]2(C)[C@H]3C[C@H]4C(C(C)C)=C[C@]3(CC[C@H]21)[C@@H]1C(=O)OC(=O)[C@@H]14`, the pEC50 in [1] was 4.51; in data set [4] it was less than 4.52; in data set [7] it was 4.49; with Influenza B virus it was 4.49. In addition, the CC50 in data set [2] came to 34 µM; in data set [5] it was 30 µM; in data set [8], 32 µM; in data set [10] it was 32 µM. Moreover, the results for the selectivity ratio in [3], in [9] and in [11] were 1.1, 1 and 1, respectively.
Turning to `COC(=O)[C@]1(C)CCC[C@]2(C)[C@H]3C[C@H]4C(C(C)C)=C[C@]3(CC[C@H]21)[C@@H]1C(=O)CCC(=O)[C@@H]14`, the pEC50 is less than 4.00 in [1], less than 4.00 in data set [4], less than 4.00 in data set [7] and 4.49 with Influenza B virus. In addition, the CC50 in data set [2], in [5], in data set [8] and in data set [10] was greater than 100 µM in each case. The selectivity ratio in [11] is greater than 3.1.
On to `COC(=O)[C@]1(C)CCC[C@]2(C)[C@H]3C[C@H]4C(C(C)C)=C[C@]3(CC[C@H]21)[C@@H]1C(=O)CC[C@H](OC(=O)CCC(=O)O)[C@@H]14`, for which the pEC50 in data set [1] was less than 4.00; in [4], less than 4.00; in [7], 4.06; in the data set on Influenza B virus, less than 4.00. Also, the CC50 in data set [2], in [5], in [8] and in [10] was greater than 100 µM in each case. In data set [9], the selectivity ratio is greater than 1.1.
Consider `COC(=O)[C@]1(C)CCC[C@]2(C)[C@H]3C[C@H]4C(C(C)C)=C[C@]3(CC[C@H]21)[C@@H]1C(=O)CC[C@H](OC(=O)c2cccnc2)[C@@H]14`, for which the pEC50 in [1] was 4.49; in data set [4] it was 4.49; in data set [7] it was 5.49; in the data set on Influenza B virus it was 5.49. Moreover, the CC50 in data set [2] came to 35 µM; in data set [5] it was 33 µM; in data set [8] it was 3.2 µM; in [10], 3.2 µM. The selectivity ratio in data set [3] was determined as 1.1; in data set [6] it was 1; in data set [9] it was 1; in data set [11] it was 1.
As for `COC(=O)[C@]1(C)CCC[C@]2(C)[C@H]3C[C@H]4C(C(C)C)=C[C@]3(CC[C@H]21)[C@@H]1C(=O)CC[C@H](OC(=O)/C=C/c2ccccc2)[C@@H]14`, the pEC50 is 4.51 in data set [1], less than 4.77 in data set [4], less than 5.05 in data set [7] and 5.00 in the data set on Influenza B virus. Further, the CC50 in data set [2] stood at 35 µM; in data set [5] it was 17 µM; in data set [8], 9 µM; in data set [10], 24 µM. The values for the selectivity ratio in data set [3] and in data set [11] were 1.1 and 2.4, respectively.
In the data set on Hepatitis B virus, `COC(=O)[C@]1(C)CCC[C@]2(C)[C@H]3C[C@H]4C(=C(C)C)C5O[C@@]6(O)CCC(=O)[C@H]4[C@@H]6[C@@]53CC[C@H]21` showed a pEC50 of less than 5.00 and an EC90 greater than 10 µM. Further, the cytotoxic concentration (CC50) in data set [12] came out at 59 µM. Moreover, the inhibition at 20 µM with Hepatitis C virus worked out at 68.4%. Moreover, in data set [13] (huh-7, 20 µM), the “response, % of control” value was found to be 151.2%. Also, the selectivity ratio at 20 µM in data set [14] is greater than 1.

In general, pEC50 refers to −log10 of the EC50, conventionally taken in molar units. By CC50 is commonly meant the concentration that lowers cell viability or growth by half. One may read the EC90 as the concentration needed for an effect of 90%. Read a low EC90 as greater potency. In general, inhibition refers to the change of the read-out against control, counted positive when it falls.
